Data on four molecules can be found in ChEMBL document CHEMBL2010686, “Influence of the active compounds of Perilla frutescens leaves on lipid membranes” (J Nat Prod, 2012).

The source made the active and inactive calls. The calls are words filed in the database; no cut-off is given here.

Series [1] has as its system Lipid bilayer. The experiment in a line: Binding affinity to 1,2-dimyristoyl-sn-glycero-3-phosphocholine bilayer assessed as change in main phase transition temperature at low concentration by differential scanning calorimetry. In kind it is physicochemical. In short, it runs like this:
(§1)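 Differential scanning calorimetry on 15 mM multilamellar DMPC vesicles in 50 mM sodium phosphate (ionic strength 154 mM with NaCl, pH 7.5). Terpenoid added in MeOH (below 10 μL); the x = 0 control received 10 μL MeOH. Terpenoid mole fraction varied from 0 to 0.15. Main-transition Tm, pretransition temperature and transition enthalpy were read from the thermograms.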

Series [2] can be described thus: 1,2-dimyristoyl-sn-glycero-3-phosphocholine bilayer-water partition coefficient, K of the compound at 300 uM by isothermal titration calorimetry at 35 deg C. Particulars: DMPC vesicles/water. In kind it is physicochemical. Summed up: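 DMPC vesicles hydrated in 50 mM sodium phosphate (ionic strength 154 mM with NaCl, pH 7.5), extruded at 35 °C through 100 nm filters. Lipid suspension (1–20 mM) injected in small aliquots into ~300 μM terpenoid in the ITC cell (1.409 mL). Integrated heats per injection fitted with a dilution-heat term to give K and ΔH. ΔG0 = −RTln(55.5K). ΔCP from linear regression of ΔH versus temperature.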
Background: Isothermal titration calorimetry measures the heat released or taken up as one component is titrated into another.

Series [3] relates to Lipid bilayer. The experiment in a line: Binding affinity to Me-16-DSA labelled 1,2-dimyristoyl-sn-glycero-3-phosphocholine bilayer containing assessed as change in membrane fluidity by electron paramagnetic resonance spectroscopy. In short, it runs like this: (§2)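 DMPC membranes carrying a spin label, either pure or with terpenoid at 15 mol % (Me-5-DSA also over a concentration series). Samples held in hematocrit tubes and equilibrated 10 min at 35 °C. X-band spectra (~9.4 GHz, ~2 mW, 100 kHz modulation, 1 G amplitude), usually five scans summed. Order parameter from hyperfine splittings. Rotational correlation times from central-line width and line heights as a fluidity measure.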

Series [4] has as its system Lipid bilayer. The experiment in a line: Binding affinity to Me-5-DSA labelled 1,2-dimyristoyl-sn-glycero-3-phosphocholine bilayer containing assessed as change in membrane fluidity by electron paramagnetic resonance spectroscopy. Summed up:
as §2

Series [5] concerns Lipid bilayer. The experiment in a line: Binding affinity to 5-DSA labelled 1,2-dimyristoyl-sn-glycero-3-phosphocholine bilayer containing assessed as change in membrane fluidity by electron paramagnetic resonance spectroscopy. In short, it runs like this:
as §2

For series [6], the system named is Lipid bilayer. The experiment in a line: Binding affinity to CSL labelled 1,2-dimyristoyl-sn-glycero-3-phosphocholine bilayer containing assessed as change in membrane fluidity by electron paramagnetic resonance spectroscopy. In short, it runs like this: as §2
In series [7] the test system is Lipid bilayer. The experiment in a line: Binding affinity to 1,2-dimyristoyl-sn-glycero-3-phosphocholine bilayer assessed as decrease in main phase transition temperature at high concentration by differential scanning calorimetry (reference value: 24.4 deg C). The format is physicochemical. In short, it runs like this: as §1
A general note: DSC measures the heat that a sample takes up or gives off during a temperature scan.

Series [8] concerns Lipid bilayer. Kind of series: Binding affinity to 1,2-dimyristoyl-sn-glycero-3-phosphocholine bilayer assessed as increase in pre-transition temperature at low concentration by differential scanning calorimetry (reference value: 12.7 deg C). In kind it is physicochemical. In short, it runs like this:
as §1

In the case of `C=C(C)C1CC=C(C=O)CC1` (stereo not drawn) [PERILLALDEHYDE], the Activity result in series [1] is given as “Not Active”. In series [2], this molecule returned a Ko of 215 M⁻¹. Besides, the outcome in series [3], in series [4], in series [5] and in series [6] was inactive. Besides, in series [7], the T was 19.4 °C.

Take `C=C(C)[C@H]1CC=C(C)CC1` [D-LIMONENE]: the Activity result in series [1] is listed as “Not Active”. Also, the Ko in series [2] was determined as 10900 M⁻¹. The outcome in series [3], in series [4], in series [5] and in series [6] was inactive. The T was determined as 14.5 °C in series [8] and 16.3 °C in series [7].

Turning to `C=C(C)[C@@H]1CC=C(C(=O)O)CC1` [PERILLIC ACID], the Activity result in series [2] is “Not Active”.

As for `C=C(C)[C@@H]1CC=C(CO)CC1` [PERILLYL ALCOHOL], in series [1], the Activity result is recorded as “Not Active”. The molecule also gave a Ko in series [2] of 305 M⁻¹. Also, the result in series [3], in series [4], in series [5] and in series [6] was inactive. Besides, the T in series [7] stood at 19.4 °C.
